Target: T1, Protein Tat (Human immunodeficiency virus type 1 group M subtype B (isolate HXB2), UniProt P04608)
T1 sequence (P04608 whole entry): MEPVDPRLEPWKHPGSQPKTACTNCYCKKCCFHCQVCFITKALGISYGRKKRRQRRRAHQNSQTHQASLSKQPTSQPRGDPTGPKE
Experiment: Inhibition of HIV1 TAT transfected to human HeLa cells assessed as decrease in luminescence after 48 hrs by duel luciferase reporter gene assay
Procedure, shortened: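 HeLa cells stably carrying HIV-1 Tat and firefly luciferase on one bicistronic mRNA plus an HIV-1 LTR-renilla luciferase reporter. IC50 taken from dose-dependent fall in renilla luminescence (Tat-TAR function); firefly signal monitors Tat expression/cytotoxicity.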

IC50 [µM]	Compound
0.9	C[C@@H](CN[C@H](CN[C@H](CN[C@H](CNCCC(N)=O)Cc1ccc(O)cc1)Cc1ccc(O)cc1)Cc1ccc(O)cc1)NC[C@H](Cc1ccc(O)cc1)NC[C@H](Cc1ccc(O)cc1)NC[C@H](Cc1ccc(O)cc1)NC[C@@H](N)Cc1ccc(O)cc1
10	NCCCC[C@@H](CN[C@H](CNCCC(N)=O)Cc1ccc(O)cc1)NC[C@H](Cc1ccc(O)cc1)NC[C@H](CCCCN)NC[C@H](Cc1c[nH]c2ccccc12)NC[C@@H](N)Cc1ccc(O)cc1
35	NCCCC[C@@H](CN[C@H](CNCCC(N)=O)Cc1ccc(O)cc1)NC[C@H](Cc1ccc(O)cc1)NC[C@H](CCCCN)NC[C@H](Cc1ccc(O)cc1)NC[C@@H](N)Cc1ccc(O)cc1
19	NC(=O)CCNC[C@H](Cc1ccc(O)cc1)NC[C@H](Cc1ccc(O)cc1)NC[C@@H](N)Cc1ccc(O)cc1
12	NCCCC[C@@H](CN[C@H](CN[C@H](CN[C@H](CNCCC(N)=O)Cc1ccc(O)cc1)Cc1ccc(O)cc1)Cc1ccc(O)cc1)NC[C@H](Cc1ccc(O)cc1)NC[C@@H](N)Cc1ccc(O)cc1
6	C[C@@H](CN[C@H](CN[C@H](CN[C@H](CNCCC(N)=O)Cc1ccc(O)cc1)Cc1ccc(O)cc1)Cc1ccc(O)cc1)NC[C@H](Cc1ccc(O)cc1)NC[C@@H](N)Cc1ccc(O)cc1
30	NC(=O)CCNC[C@H](Cc1ccc(O)cc1)NC[C@H](Cc1ccc(O)cc1)NC[C@H](Cc1ccc(O)cc1)NC[C@H](Cc1ccc(O)cc1)NC[C@@H](N)Cc1ccc(O)cc1

From BindingDB's records for doi:10.1016/j.bmcl.2009.10.078 (Niddk, 2009)
